We go through 1 compound from ChEMBL document CHEMBL4368918, “Structure-Based Design of Inhibitors Selective for Human Proteasome β2c or β2i Subunits” (J Med Chem, 2019).

A word on the IC50: it is the midpoint of a concentration-inhibition curve.

The species named for the first assay is Homo sapiens. In words: Selectivity ratio of IC50 for 20S immunoproteasome beta 1 in human Raji cell lysates to IC50 for 20S constitutive proteasome beta 2 trypsin-like activity in human Raji cells. It counts as cell-based.
Regarding `COC[C@H](NC(=O)[C@H](CC(C)C)NC(=O)c1cnc(C)s1)C(=O)N[C@H](/C=C/S(C)(=O)=O)Cc1ccc(CN)cc1`, the Ratio IC50 was greater than 1300.

The species named for another assay is Homo sapiens. In words: Selectivity ratio of IC50 for 20S immunoproteasome beta 5 in human Raji cell lysates to IC50 for 20S constitutive proteasome beta 2 trypsin-like activity in human Raji cells. Format: cell-based.
As for `COC[C@H](NC(=O)[C@H](CC(C)C)NC(=O)c1cnc(C)s1)C(=O)N[C@H](/C=C/S(C)(=O)=O)Cc1ccc(CN)cc1`, the Ratio IC50 stood at 740.

For the next assay, the target named is T1, Proteasome Macropain subunit MB1 (Homo sapiens, UniProt P28074).
T1 sequence (P28074 whole entry): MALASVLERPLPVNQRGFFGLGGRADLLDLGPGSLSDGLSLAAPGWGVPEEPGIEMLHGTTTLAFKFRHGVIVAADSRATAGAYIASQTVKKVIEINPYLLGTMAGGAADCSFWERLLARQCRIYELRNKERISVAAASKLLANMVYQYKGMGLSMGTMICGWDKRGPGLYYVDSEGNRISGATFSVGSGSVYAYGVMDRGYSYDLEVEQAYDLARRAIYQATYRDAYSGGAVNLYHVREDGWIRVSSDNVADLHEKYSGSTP
In words: Inhibition of 20S constitutive proteasome beta 5 chymotrypsin-like activity in human Raji cell lysates after 1 hr by competitive ABPP assay. Format: subcellular, Lysate.
`COC[C@H](NC(=O)[C@H](CC(C)C)NC(=O)c1cnc(C)s1)C(=O)N[C@H](/C=C/S(C)(=O)=O)Cc1ccc(CN)cc1` showed a 50% inhibitory concentration (IC50) of 45.3 µM.

Another assay deals with T2, Proteasome subunit beta type-6 (Homo sapiens, UniProt P28072).
T2 sequence (P28072 whole entry): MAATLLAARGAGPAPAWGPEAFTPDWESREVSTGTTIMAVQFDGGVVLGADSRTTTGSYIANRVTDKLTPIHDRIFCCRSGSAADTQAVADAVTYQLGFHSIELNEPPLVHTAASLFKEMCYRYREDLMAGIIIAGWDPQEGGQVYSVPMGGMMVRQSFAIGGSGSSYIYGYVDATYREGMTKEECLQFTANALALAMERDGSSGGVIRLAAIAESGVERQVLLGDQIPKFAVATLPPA
Briefly: Inhibition of 20S constitutive proteasome beta 1 caspase-like activity in human Raji cell lysates after 1 hr by competitive ABPP assay. Format: subcellular, Lysate. A digest of the protocol: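 Raji cells were sonicated in 3 volumes of Tris pH 7.5 lysis buffer containing DTT, MgCl₂, sucrose, 2 mM ATP and 0.05% digitonin. Lysate (5 μg protein, in buffer with 2 mM ATP and glycerol) was preincubated with inhibitor for 1 h at 37 °C, then with a cocktail of three fluorescent ABPs for 1 h. In-gel fluorescence densitometry was normalized to mock. IC50 came from the mean of three experiments.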
Compound `COC[C@H](NC(=O)[C@H](CC(C)C)NC(=O)c1cnc(C)s1)C(=O)N[C@H](/C=C/S(C)(=O)=O)Cc1ccc(CN)cc1` returned an IC50 greater than 100 µM.

Another assay concerns the target T3, Proteasome subunit beta type-9 (Homo sapiens, UniProt P28065).
T3 sequence (P28065 whole entry): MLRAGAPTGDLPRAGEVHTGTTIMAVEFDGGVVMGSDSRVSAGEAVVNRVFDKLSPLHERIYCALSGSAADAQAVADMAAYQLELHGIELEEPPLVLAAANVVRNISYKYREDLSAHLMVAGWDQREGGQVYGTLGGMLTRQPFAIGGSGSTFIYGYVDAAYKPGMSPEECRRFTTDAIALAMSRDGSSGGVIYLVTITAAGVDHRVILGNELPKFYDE
In words: Inhibition of 20S immunoproteasome beta 1 in human RPMI8226 cell lysates after 1 hr by coomassie brilliant blue staining-based fluorescence assay. It counts as subcellular, Lysate. An outline of the steps: (§1)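 Living RPMI-8226 cells were grown in RPMI-1640 with 10% FCS. Cells at (5–8)×10⁵ cells/mL were exposed to inhibitor for 1 h at 37 °C, washed in PBS and lysed on ice for 1 h in digitonin/ATP buffer. Residual activity was read by cocktail-ABP labeling, SDS-PAGE and fluorescence densitometry relative to mock, with Coomassie staining correcting for loading. IC50 came from three independent experiments.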
`COC[C@H](NC(=O)[C@H](CC(C)C)NC(=O)c1cnc(C)s1)C(=O)N[C@H](/C=C/S(C)(=O)=O)Cc1ccc(CN)cc1` registered an IC50 greater than 10 µM.

For a further assay, the target named is T4, Proteasome subunit beta type-10 (Homo sapiens, UniProt P40306).
T4 sequence (P40306 whole entry): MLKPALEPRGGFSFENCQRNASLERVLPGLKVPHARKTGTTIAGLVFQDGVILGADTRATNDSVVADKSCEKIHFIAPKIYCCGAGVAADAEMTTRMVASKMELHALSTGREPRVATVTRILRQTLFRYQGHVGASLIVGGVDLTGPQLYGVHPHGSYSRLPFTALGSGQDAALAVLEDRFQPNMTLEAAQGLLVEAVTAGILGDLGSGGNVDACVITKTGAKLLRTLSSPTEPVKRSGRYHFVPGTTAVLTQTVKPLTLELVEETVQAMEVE
In words: Inhibition of 20S immunoproteasome beta 2 in human RPMI8226 cell lysates after 1 hr by coomassie brilliant blue staining-based fluorescence assay. It counts as subcellular, Lysate.
`COC[C@H](NC(=O)[C@H](CC(C)C)NC(=O)c1cnc(C)s1)C(=O)N[C@H](/C=C/S(C)(=O)=O)Cc1ccc(CN)cc1` yielded an IC50 greater than 10 µM.

A further assay is filed under the species Homo sapiens. Briefly: Selectivity ratio of IC50 for 20S constitutive proteasome beta 1 caspase-like activity in human Raji cell lysates to IC50 for 20S constitutive proteasome beta 2 trypsin-like activity in human Raji cells. It counts as cell-based.
Turning to `COC[C@H](NC(=O)[C@H](CC(C)C)NC(=O)c1cnc(C)s1)C(=O)N[C@H](/C=C/S(C)(=O)=O)Cc1ccc(CN)cc1`, the Ratio IC50 is greater than 1300.

Another assay concerns the target T1, Proteasome Macropain subunit MB1. Briefly: Inhibition of 20S constitutive proteasome beta 5 chymotrypsin-like activity in human RPMI8226 cell lysates after 1 hr by coomassie brilliant blue staining-based fluorescence assay. Format: subcellular, Lysate. An outline of the steps:
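Cells at (5–8)×10⁵ cells/mL were exposed to inhibitor for 1 h at 37 °C, washed in PBS and lysed on ice for 1 h in digitonin/ATP buffer. Residual activity was read by cocktail-ABP labeling, SDS-PAGE and fluorescence densitometry relative to mock, with Coomassie staining correcting for loading. IC50 came from three independent experiments.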
As for `COC[C@H](NC(=O)[C@H](CC(C)C)NC(=O)c1cnc(C)s1)C(=O)N[C@H](/C=C/S(C)(=O)=O)Cc1ccc(CN)cc1`, the IC50 was greater than 10 µM.

Another assay is filed under the species Homo sapiens. In words: Selectivity ratio of IC50 for 20S constitutive proteasome beta 5 chymotrypsin-like activity in human Raji cell lysates to IC50 for 20S constitutive proteasome beta 2 trypsin-like activity in human Raji cells. Format: cell-based.
As to `COC[C@H](NC(=O)[C@H](CC(C)C)NC(=O)c1cnc(C)s1)C(=O)N[C@H](/C=C/S(C)(=O)=O)Cc1ccc(CN)cc1`, the Ratio IC50 stood at 590.

In a further assay the target is T5, Proteasome subunit beta type-8 (Homo sapiens, UniProt P28062).
T5 sequence (P28062 whole entry): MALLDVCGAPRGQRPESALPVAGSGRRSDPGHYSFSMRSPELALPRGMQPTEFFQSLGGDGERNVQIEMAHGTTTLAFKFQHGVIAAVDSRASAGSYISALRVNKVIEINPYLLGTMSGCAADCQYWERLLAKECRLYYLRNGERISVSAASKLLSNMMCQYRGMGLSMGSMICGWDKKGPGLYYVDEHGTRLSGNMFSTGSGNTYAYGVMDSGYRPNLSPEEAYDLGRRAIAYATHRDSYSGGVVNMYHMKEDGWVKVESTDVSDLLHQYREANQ
Briefly: Inhibition of 20S immunoproteasome beta 5 in human RPMI8226 cell lysates after 1 hr by coomassie brilliant blue staining-based fluorescence assay. It counts as subcellular, Lysate. A digest of the protocol:
as §1
As to `COC[C@H](NC(=O)[C@H](CC(C)C)NC(=O)c1cnc(C)s1)C(=O)N[C@H](/C=C/S(C)(=O)=O)Cc1ccc(CN)cc1`, the IC50 is greater than 10 µM.

The species entered for the next assay is Homo sapiens. In words: Selectivity ratio of IC50 for 20S immunoproteasome beta 2 (unknown origin) to IC50 for 20S constitutive proteasome beta 2 trypsin-like activity (unknown origin).
For the compound `COC[C@H](NC(=O)[C@H](CC(C)C)NC(=O)c1cnc(C)s1)C(=O)N[C@H](/C=C/S(C)(=O)=O)Cc1ccc(CN)cc1`, the Ratio IC50 is greater than 14.

Another assay has as its target T4, Proteasome subunit beta type-10. In words: Inhibition of 20S immunoproteasome beta 2 (unknown origin) by cell based ABPP assay. A digest of the protocol:
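Living RPMI-8226 cells, (5–8) ×10^5 cells/mL, exposed to inhibitor 1 h at 37 °C, washed, lysed in digitonin buffer 1 h on ice; residual activity labelled with cocktail ABPs, SDS-PAGE in-gel fluorescence, bands divided by mock, Coomassie staining to correct loading. IC50 from mean of three independent experiments.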
Turning to `COC[C@H](NC(=O)[C@H](CC(C)C)NC(=O)c1cnc(C)s1)C(=O)N[C@H](/C=C/S(C)(=O)=O)Cc1ccc(CN)cc1`, the IC50 is greater than 1 µM.

The target in the next assay is T6, Proteasome subunit beta type-7 (Homo sapiens, UniProt Q99436).
T6 sequence (Q99436 whole entry): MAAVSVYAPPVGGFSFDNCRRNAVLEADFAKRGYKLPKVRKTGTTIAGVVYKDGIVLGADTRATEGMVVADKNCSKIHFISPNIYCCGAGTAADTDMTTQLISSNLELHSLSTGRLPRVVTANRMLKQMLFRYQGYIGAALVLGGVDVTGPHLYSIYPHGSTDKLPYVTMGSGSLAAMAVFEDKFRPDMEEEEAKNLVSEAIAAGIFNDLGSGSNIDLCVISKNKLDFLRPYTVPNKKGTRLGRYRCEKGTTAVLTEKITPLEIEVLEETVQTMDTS
In words: Inhibition of 20S constitutive proteasome beta 2 trypsin-like activity in human RPMI8226 cell lysates after 1 hr by coomassie brilliant blue staining-based fluorescence assay. Format: subcellular, Lysate.
Turning to `COC[C@H](NC(=O)[C@H](CC(C)C)NC(=O)c1cnc(C)s1)C(=O)N[C@H](/C=C/S(C)(=O)=O)Cc1ccc(CN)cc1`, the IC50 is greater than 10 µM.

The target in the next assay is T3, Proteasome subunit beta type-9. In words: Inhibition of 20S immunoproteasome beta 1 in human Raji cell lysates after 1 hr by competitive ABPP assay. Format: subcellular, Lysate. An outline of the steps:
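Raji cells were sonicated in 3 volumes of Tris pH 7.5 lysis buffer containing DTT, MgCl₂, sucrose, 2 mM ATP and 0.05% digitonin. Lysate (5 μg protein, in buffer with 2 mM ATP and glycerol) was preincubated with inhibitor for 1 h at 37 °C, then with a cocktail of three fluorescent ABPs for 1 h. […] In-gel fluorescence densitometry was normalized to mock. IC50 came from the mean of three experiments.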
`COC[C@H](NC(=O)[C@H](CC(C)C)NC(=O)c1cnc(C)s1)C(=O)N[C@H](/C=C/S(C)(=O)=O)Cc1ccc(CN)cc1`: the IC50 is greater than 100 µM.

A further assay deals with T4, Proteasome subunit beta type-10. Briefly: Inhibition of 20S immunoproteasome beta 2 in human Raji cell lysates after 1 hr by competitive ABPP assay. Format: subcellular, Lysate.
Regarding `COC[C@H](NC(=O)[C@H](CC(C)C)NC(=O)c1cnc(C)s1)C(=O)N[C@H](/C=C/S(C)(=O)=O)Cc1ccc(CN)cc1`, the half-maximal inhibitory concentration (IC50) turned out to be 4 µM.

The species entered for a further assay is Homo sapiens. Briefly: Selectivity ratio of IC50 for 20S immunoproteasome beta 2 in human Raji cell lysates to IC50 for 20S constitutive proteasome beta 2 trypsin-like activity in human Raji cells. It counts as cell-based.
`COC[C@H](NC(=O)[C@H](CC(C)C)NC(=O)c1cnc(C)s1)C(=O)N[C@H](/C=C/S(C)(=O)=O)Cc1ccc(CN)cc1`: the Ratio IC50 came out at 52.

The next assay has as its target T5, Proteasome subunit beta type-8. Briefly: Inhibition of 20S immunoproteasome beta 5 in human Raji cell lysates after 1 hr by competitive ABPP assay. It counts as subcellular, Lysate.
For `COC[C@H](NC(=O)[C@H](CC(C)C)NC(=O)c1cnc(C)s1)C(=O)N[C@H](/C=C/S(C)(=O)=O)Cc1ccc(CN)cc1`, the IC50 came to 57.1 µM.
